How the values were obtained:
[1] = tested on: Mus musculus; test: Anticonvulsant activity in Swiss albino mouse assessed as reduction of supramaximal electroshock-induced hind limb tonic extension response at 30 mg/kg, ip administered 30 mins before SME challenge measured after 1 hr; format: functional, Hindlimb; conditions: route intraperitoneal
Method in brief: (§1)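 Swiss albino mice of either sex, 30–35 g, n=6 per group, dosed 10 or 30 mg/kg i.p.; diazepam 5 mg/kg as standard. After 1 h, electroshock 42 mA for 0.2 s via ear electrodes. Readout: duration of hind limb extension phase (sec). Mean ± SEM; one-way ANOVA with Student–Newman–Keuls test.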

[2] = tested on: Mus musculus; test: Anticonvulsant activity in Swiss albino mouse assessed as inhibition of isoniazide hydrazone-induced seizure at 10 mg/kg, ip administered 30 mins before isoniazide hydrazone challenge measured after 1 hr; format: functional; conditions: route intraperitoneal
Method in brief: (§2)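 Swiss albino mice, 30–35 g, given test drug 10 or 30 mg/kg i.p.; INH 250 mg/kg i.p. injected 30 min later. Animals showing excitement, myoclonic jerks, clonic and maximal seizures grouped, n=6. Readout: reduction of seizure duration (sec). Reference standard diazepam. Mean ± SEM; one-way ANOVA with Student–Newman–Keuls test.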

[3] = tested on: Mus musculus; test: Toxicity in ip dosed Swiss albino mouse assessed as assessed as decrease in fall of time after 30 mins by rotarod test; format: organism-based; conditions: in vivo, 0.5 h
[4] = tested on: Mus musculus; test: Anticonvulsant activity in Swiss albino mouse assessed as inhibition of isoniazide hydrazone-induced seizure at 30 mg/kg, ip administered 30 mins before isoniazide hydrazone challenge measured after 1 hr; format: functional; conditions: route intraperitoneal; method in brief: as §2
[5] = tested on: Mus musculus; test: Toxicity in ip dosed Swiss albino mouse assessed as decrease in locomotor activity after 30 mins by actophotometer; format: organism-based; conditions: in vivo, 0.5 h
Method in brief: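 Actophotometer test in six mice per group, dosed 10 or 30 mg/kg i.p.; vehicle control 0.2% Tween 80 (0.3 ml/kg); diazepam 5 mg/kg as standard. Scored 30 min after dosing: beam interruptions counted over 10 min after 1 min acclimatization, before versus after treatment. Mean ± SEM.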

[6] = tested on: Mus musculus; test: Anticonvulsant activity in Swiss albino mouse assessed as reduction of supramaximal electroshock-induced hind limb tonic extension response at 10 mg/kg, ip administered 30 mins before SME challenge measured after 1 hr; format: functional, Hindlimb; conditions: route intraperitoneal; method in brief: as §1

Structure (SMILES) | Activity [1] | Activity [2] | Activity [3] | Activity [4] | Activity [5] | Activity [6]
Cc1csc(NC(=O)c2ccccc2)c1C(=O)NN1C2=Nc3ccccc3NC(c3ccccc3O)C2SC1/C=C/c1ccccc1 (stereo not drawn) | 14.263 s | 85.5 s | Non-toxic | 87.667 s | Non-toxic | 13.228 s
Cc1csc(NC(=O)c2ccccc2)c1C(=O)NN1C2=Nc3ccccc3NC(c3cccc([N+](=O)[O-])c3)C2SC1/C=C/c1ccccc1 (stereo not drawn) | 14.907 s | 71.33 s | Non-toxic | 78.833 s | Non-toxic | 15.328 s
Cc1csc(NC(=O)c2ccccc2)c1C(=O)NN1C2=Nc3ccccc3NC(c3ccccc3Cl)C2SC1/C=C/c1ccccc1 (stereo not drawn) | 13.632 s | 81.833 s | Non-toxic | 83.33 s | Non-toxic | 14.54 s
Cc1csc(NC(=O)c2ccccc2)c1C(=O)NN1C2=Nc3ccccc3NC(c3ccc(N(C)C)cc3)C2SC1/C=C/c1ccccc1 (stereo not drawn) | 13 s | 92.33 s | Non-toxic | 95.33 s | Non-toxic | 13.355 s
COc1ccc(C2Nc3ccccc3N=C3C2SC(/C=C/c2ccccc2)N3NC(=O)c2c(C)csc2NC(=O)c2ccccc2)cc1 (stereo not drawn) | 14.907 s | 101.83 s | Non-toxic | 108.5 s | Non-toxic | 15.328 s
Cc1csc(NC(=O)c2ccccc2)c1C(=O)NN1C2=Nc3ccccc3NC(c3ccc(F)cc3)C2SC1/C=C/c1ccccc1 (stereo not drawn) | 15.408 s | 69.833 s | Non-toxic | 74 s | Non-toxic | 16.442 s
CN1C(=O)CN=C(c2ccccc2)c2cc(Cl)ccc21 [DIAZEPAM] |  |  | Non-toxic |  | Non-toxic | 

Source: ChEMBL document CHEMBL1154852, “Design, synthesis and pharmacological screening of potential anticonvulsant agents using hybrid approach” (Eur J Med Chem, 2010)
